Only some compounds are listed: those with a hit (about 3.8% of all), similar ones and a draw of the others.
KCNQ1 pot: potentiates or activates the human KCNQ1 potassium channel | B-score at 10 µM | AID 2648 | CHO-K1 KCNQ1, thallium flux FluxOR fluorescence; hits give high values | P51787 | 310,000 compounds, 0.35% hits;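 active = fluorescence ratio B-score, a plate-corrected score, at least three library SD, with initial intensity B-score within 5 SD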
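Medium – assay buffer, equal DMSO in all wells · Material – CHO-K1 cell line with stable KCNQ1 potassium channel expression · Signal – kinetic FluxOR thallium fluorescence, 10-s 1-Hz baseline, 110-s post-stimulus read · Compound – single concentration per compound, DMSO matched to controls · Schedule – 37 °C overnight plating, 90-min dark dye load, 20-min compound pretreatment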
KCNK3 inh: human KCNK3 channel inhibition, primary screen; O14649; CHO-KCNK3 thallium flux, FluxOR fluorescence; hits give low values; B-score at 10 µM; 340,000 compounds, 0.84% hits; AID 602410;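 active = B-score under library mean minus 4 SD, starting fluorescence ratio at most library mean plus 5 SD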;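 note: more negative B-score means stronger inhibition of thallium flux through KCNK3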
hERG rescue: hERG (human) protection from proarrhythmic block | 310,000 compounds, 0.51% hits | CHO-hERG, FluxOR thallium flux, dofetilide IC70 present | activation (rescue from dofetilide block), less the hit threshold, % at 10 µM | Q12809;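 active = activation above the mean of controls blocked by dofetilide plus 5 SD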;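 note: thallium influx through hERG after potassium depolarization seen as dye fluorescence rise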
KCNK9 inh: inhibitors of human KCNK9 two-pore domain potassium channel; HEK293 KCNK9, FluxOR thallium flux fluorescence; hits give low values; AID 488922; Q9NPC2; B-score at 10 µM; 310,000 compounds, 1.2% hits;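 active = ratio B-score over 3 SD below the library mean, with starting fluorescence within 5 SD of its mean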;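 note: negative B-score means less thallium flux so channel inhibition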
KCNQ1 block: inhibitors of human KCNQ1 potassium channel; P51787; CHO-K1 KCNQ1, FluxOR thallium flux fluorescence; hits give high values; B-score at 10 µM; 310,000 compounds, 1.3% hits;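 active = compounds whose thallium flux B-score, printed positive for inhibition, exceeds three library SD while starting fluorescence stays within three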;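 note: channel opened by potassium depolarization with thallium stimulus after 20 min compound exposure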
Kir21 block: blocks the mouse Kir2.1 inward-rectifier potassium channel; B-score at 10 µM; P35561; HEK293-Kir2.1, FluxOR thallium flux fluorescence; hits give low values; 310,000 compounds, 0.85% hits;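 active = fluorescence ratio B-score at or below minus 3 SD of library scores, with starting-brightness B-score within 2 SD, cut at about -4.2 in these data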;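 note: channel flux triggered by added potassium and thallium sulfate stimulus; B-score of peak minus minimum fluorescence over baseline after thallium stimulus; more negative B-score means stronger Kir2.1 block with less thallium influx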
KCNK9 inh conf: human KCNK9 inhibitor confirmation | shares compounds with KCNK9 inh | HEK293 KCNK9 cells, FluxOR thallium flux fluorescence | inhibition, % at 10 µM | 4,900 compounds, 43% hits | AID 492992;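 active = thallium signal inhibited by more than 5 SD of the compound-free buffer control wells, on both duplicate plates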;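 note: 0% = assay buffer control wells without compound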
Kir2-1 spec: selectivity of KCNK9 modulators against mouse Kir2.1; shares compounds with KCNK9 inh; Kir2.1 cells, FluxOR thallium flux fluorescence; inhibition, % at 10 µM; 4,900 compounds, 4% hits; AID 492993;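 active = thallium signal drop more than 5 SD beyond the mean of the no-compound control wells, seen in both duplicate plates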;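 note: signal is fluorescence rise after thallium addition divided by baseline fluorescence; plate controls were assay buffer only for no effect and full block by chlorpromazine control for full effect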
KCNK9 uninduced: non-induced cell nonspecific activity of KCNK9 modulators; shares compounds with KCNK9 inh; non-induced KCNK9-HEK293, FluxOR thallium flux; inhibition, % at 10 µM; 4,900 compounds, 40% hits; AID 492997;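 active = thallium signal drop beyond 5 SD of the untreated control mean, on both duplicate plates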;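 note: plate controls were buffer only IC0 wells for no effect and SID17386958 at its maximal inhibitory level for full effect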
The depositor's hits bear a star; i = inactive; / = no result given.

SMILES	KCNQ1 pot	KCNK3 inh	hERG rescue	KCNK9 inh	KCNQ1 block	Kir21 block	KCNK9 inh conf	Kir2-1 spec	KCNK9 uninduced
C#CCN(C)Cc1ccccc1	i	i	-9	i	i	-0.1	/	/	/
Cc1ccc([N+](=O)[O-])c(OCCN2CCc3ccccc3C2)c1	i	i	0	i	i	1.4	i	i	i
CC(C)CN1CCNC(=O)C1CC(=O)NCc1cnn(-c2cccc(F)c2)c1 (stereo not drawn)	i	i	-6	i	i	0.03	/	/	/
Clc1cccc(C2CCN(Cc3nc(COc4ccccc4)no3)C2)c1 (stereo not drawn)	i	i	-13	i	i	0.04	i	i	i
Cc1cccc(NC(=O)CCSc2nnc(Cc3ccccc3)o2)c1	i	i	-10	i	i	0.57	i	i	i
CCOC(=O)c1c(NC(=O)CSc2nnc(Cc3ccccc3)o2)sc(C)c1C	i	i	-6	i	i	-1.7	i	i	i
CC(C)(C)C(=O)Nc1ccccc1C(=O)OCC(=O)c1ccc2c(c1)OCCO2	i	i	-1	-18*	i	-0.04	62%*	i	32%*
Cc1ccc(C)c(NS(=O)(=O)c2cc(C(=O)N3CCc4ccccc4C3)ccc2Cl)c1	i	i	4	-17*	i	-0.53	57%*	i	36%*
CN(C(=O)COC(=O)c1ccc2c(c1)OCO2)c1c(N)n(Cc2ccccc2)c(=O)[nH]c1=O	i	i	-11	i	i	-0.99	/	/	/
COc1cccc(C(=O)OCCN2CCCCC2)c1	i	i	-8	i	i	-1.1	i	i	i
CCN(C(=O)CSc1nc2cc(C(F)(F)F)ccc2n1Cc1ccccc1)C1CCS(=O)(=O)C1 (stereo not drawn)	i	i	-7	-10*	i	-0.93	61%*	i	52%*
COc1ccc(NC(C)(C)c2nnnn2-c2c(C)cccc2C)cc1	i	i	-9	i	i	-0.23	/	/	/
COc1cccc(/C(C)=N/N=C(\C)c2cccc(OC)c2)c1	i	i	-6	-14*	i	0.67	60%*	i	i
O=C(CSc1nc(Cc2ccccc2)nc2ccccc12)c1ccc2c(c1)OCCO2	i	i	-3	-14*	i	0.88	57%*	i	34%*
CCOC(=O)c1oc2ccccc2c1COC(=O)CNC(=O)c1ccccc1OC	i	i	-13	i	i	0.67	/	/	/
NC(=O)c1nsc(C(=O)N(c2ccc(Cl)cc2)C(C(=O)NCC2CCCO2)c2cccs2)c1N (stereo not drawn)	i	i	-5	i	i	0.01	/	/	/
CCCN(CCC)CCNC(=O)c1cc2c(-c3ccccc3F)nn(C)c2s1	i	i	-4	i	i	-0.65	/	/	/
NS(=O)(=O)c1ccc(CCNC(=O)c2ccc[nH]c2=S)cc1	i	i	-10	i	i	0.05	/	/	/
C/C(=N\NC(=O)c1ccn(C)n1)c1ccc(NC(=O)C2CCCC2)cc1	i	i	-8	i	i	1.2	/	/	/
Cc1ccccc1-c1nc2cc(NC(=O)C3CC3)ccc2o1	i	i	-7	-8.7*	i	-1.6	i	i	i
CC(C)c1ccc2nc(SCC(=O)NCC3CCCO3)c(C#N)cc2c1 (stereo not drawn)	i	i	-4	i	i	0.16	/	/	/
CCOC(=O)N1CCN(C(=S)NC(=O)c2ccc(F)c(F)c2)CC1	i	i	-2	i	i	-1.3	/	/	/
O=C(CCCN1C(=O)/C(=C/c2cccc(Br)c2)SC1=S)N1CCOCC1	i	i	-8	i	i	0.75	i	i	i

Compound activity from PubChem BioAssay.
